The source made the active and inactive calls. No cut-off for these calls is given here.
Columns and labels:
HeLa [1] = assay: Induction of [alpha-32P]-UTP-labeled Simian virus 40 late pre-mRNA 3' cleavage at 1 mM treated with 3' cleavage factors from human HeLa cell nuclear extract after 2 hrs by PAGE analysis; format: cell-based; details: Betapolyomavirus macacae
Procedure, shortened: (§1)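 Radiolabeled substrate (1–5 nM) derived from the SV40 late poly(A) signal was incubated with DEAE-sepharose CPSF, CstF and CFm fractions from HeLa nuclear extract. Test agent replaced 50 mM creatine phosphate. Reaction mix contained tRNA, 2 mM EDTA, 2 mM 2′-dATP, 2.5% polyvinyl alcohol and 10 mM HEPES pH 7.9, run at 30 °C for 2 h. Products were Proteinase K-digested, extracted, precipitated and resolved by 6% denaturing PAGE.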

HeLa [2] = assay: Induction of [alpha-32P]-UTP-labeled Simian virus 40 late pre-mRNA 3' cleavage treated with 3' cleavage factors from human HeLa cell nuclear extract after 2 hrs by PAGE analysis; format: cell-based; details: Betapolyomavirus macacae
Procedure, shortened: (§2)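 Partially purified HeLa nuclear extract cleavage factors (DEAE fractions CPSF, CstF, CFm; ammonium sulfate-concentrated, dialyzed against 20 mM Na-HEPES pH 7.9 buffer) incubated with radiolabeled SV40 late poly(A) signal substrate (1–5 nM). Reaction mix: tRNA 0.1 mg/mL, 2 mM EDTA, 2 mM 2'-dATP, 2.5% polyvinyl alcohol, 10 mM HEPES pH 7.9, 25 mM ammonium sulfate, activator replacing creatine phosphate. Run 2 h at 30 °C; Proteinase K treatment, 6% denaturing gel.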

HeLa [3] = assay: Induction of [alpha-32P]-UTP-labeled Simian virus 40 late pre-mRNA 3' cleavage at 200 nM treated with 3' cleavage factors from human HeLa cell nuclear extract after 2 hrs by PAGE analysis in presence of protein tyrosine phosphatase; format: cell-based; details: Betapolyomavirus macacae
HeLa [4] = assay: Induction of [alpha-32P]-UTP-labeled Simian virus 40 late pre-mRNA 3' cleavage at 200 nM treated with 3' cleavage factors from human HeLa cell nuclear extract after 2 hrs by PAGE analysis in presence of calf intestinal alkaline phosphatase; format: cell-based; details: Betapolyomavirus macacae
Protein phosphatase 1D = biological target: T1, Protein phosphatase 1D (Homo sapiens, UniProt O15297); assay: Inhibition of N-terminal His-tagged human PPM1D (1 to 420) assessed as phosphoric acid release after 30 mins
T1 sequence (O15297 whole entry): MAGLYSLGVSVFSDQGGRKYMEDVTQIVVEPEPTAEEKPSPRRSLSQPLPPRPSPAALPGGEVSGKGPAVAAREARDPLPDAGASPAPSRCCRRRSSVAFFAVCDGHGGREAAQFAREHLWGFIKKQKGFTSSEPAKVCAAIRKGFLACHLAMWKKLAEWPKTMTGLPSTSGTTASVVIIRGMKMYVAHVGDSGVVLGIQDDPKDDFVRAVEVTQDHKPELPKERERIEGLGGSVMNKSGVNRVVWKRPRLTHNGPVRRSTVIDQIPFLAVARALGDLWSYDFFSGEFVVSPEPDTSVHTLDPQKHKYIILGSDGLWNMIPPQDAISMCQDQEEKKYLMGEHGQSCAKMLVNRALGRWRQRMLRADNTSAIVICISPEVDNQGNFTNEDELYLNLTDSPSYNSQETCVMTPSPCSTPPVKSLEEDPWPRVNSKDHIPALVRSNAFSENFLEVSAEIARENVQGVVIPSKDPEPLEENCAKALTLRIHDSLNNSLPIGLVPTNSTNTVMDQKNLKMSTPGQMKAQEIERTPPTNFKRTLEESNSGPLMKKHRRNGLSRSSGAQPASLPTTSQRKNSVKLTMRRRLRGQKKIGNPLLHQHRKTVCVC

HeLa [5] = assay: Induction of [alpha-32P]-UTP-labeled Simian virus 40 late pre-mRNA 3' cleavage at 200 nM treated with 3' cleavage factors from human HeLa cell nuclear extract after 2 hrs by PAGE analysis; format: cell-based; details: Betapolyomavirus macacae; procedure, shortened: as §1
HeLa [6] = assay: Induction of [alpha-32P]-UTP-labeled Simian virus 40 late pre-mRNA 3' cleavage at 50 mM treated with 3' cleavage factors from human HeLa cell nuclear extract after 2 hrs by PAGE analysis; format: cell-based; details: Betapolyomavirus macacae; procedure, shortened: as §2
HeLa [7] = assay: Induction of [alpha-32P]-UTP-labeled Simian virus 40 late pre-mRNA 3' cleavage at 25 to 200 uM treated with 3' cleavage factors from human HeLa cell nuclear extract after 2 hrs by PAGE analysis; format: cell-based; details: Betapolyomavirus macacae; procedure, shortened: as §1
HeLa [8] = assay: Induction of [alpha-32P]-UTP-labeled Simian virus 40 late pre-mRNA 3' cleavage at >= 100 uM treated with 3' cleavage factors from human HeLa cell nuclear extract after 2 hrs by PAGE analysis relative to control; format: cell-based; details: Betapolyomavirus macacae; procedure, shortened: as §1
[9] = Inhibition of ABI2 (unknown origin) at 3 uM relative to control; design: scale not given: the % may be the effect or the level left
[10] = Inhibition of ABI2 (unknown origin)
[11] = Inhibition of ABI1 (unknown origin)

N=C(N)NCCC[C@H](N)C(=O)Nc1ccccc1
Activity (HeLa [1]): inactive

CC(=O)N[C@@H](CCCC[N+](C)(C)C)C(=O)N[C@@H](COP(=O)([O-])O)C(=O)O
Activity (HeLa [1]): Active

C[N+](C)(C)CCCOP(=O)(O)O
Activity (HeLa [2]): inactive

CNCCOP(=O)(O)O
Activity (HeLa [2]): inactive

C[N+](C)(C)CCOP(=O)(O)O
Activity (HeLa [1]): inactive

N=C(N)NCCC[C@H](N)C(=O)Nc1cnc2ccccc2c1
Activity (HeLa [1]): inactive

CC[C@H](C)[C@@H]1NC(=O)[C@H](Cc2ccc(OP(=O)(O)O)cc2)NC(=O)[C@H](CC(=O)O)NC(=O)[C@H](CCC(=O)O)N[C@H](C(N)=O)CSCC(=O)[C@H](Cc2ccccc2)NC(=O)[C@H](COP(=O)(O)O)NC1=O
Activity (HeLa [3]): Active
Activity (HeLa [4]): inactive
Ki (Protein phosphatase 1D): 0.15 µM
Activity (HeLa [5]): Active

CN(C)CCOP(=O)(O)O
Activity (HeLa [2]): inactive

CN(CC(=O)O)C(=N)NP(=O)(O)O
Activity (HeLa [6]): Active

N=C(N)NCCC[C@H](N)C(=O)Nc1cccc2ccccc12
Activity (HeLa [1]): inactive

N=C(N)NCCC[C@@H](C(=O)Nc1ccc2ccccc2c1)N1CCOCC1
Activity (HeLa [7]): Active

CC1=CC(=O)CC(C)(C)[C@@]1(O)/C=C/C(C)=C\C(=O)O [(+)-ABSCISIC ACID]
Activity (HeLa [8]): 10%
Activity [9]: 15%
IC50 [10]: 0.07 µM
IC50 [11]: 0.06 µM

N[C@@H](COP(=O)(O)O)C(=O)O
Activity (HeLa [1]): inactive

CCNC(=N)NCCC[C@H](N)C(=O)Nc1cccc2ccccc12
Activity (HeLa [1]): inactive

N=C(N)NCCC[C@H](N)C(=O)Nc1ccc2ccccc2c1
Activity (HeLa [7]): Active

From ChEMBL document CHEMBL3108742, “Structurally diverse low molecular weight activators of the mammalian pre-mRNA 3' cleavage reaction” (Bioorg Med Chem, 2014)
